Here are results for 27 compounds from ChEMBL document CHEMBL1129604, “Design, synthesis, and evaluation of nonpeptidic inhibitors of human rhinovirus 3C protease” (J Med Chem, 1996).

A word on the pKi: it is the Ki on a negative log10 scale, so that one unit is a factor of ten. As usually defined, the inhibition is the share of the control response that was lost under treatment. A high value points to strong suppression. As usually defined, the pEC50 is −log10 of the EC50, conventionally taken in molar units. Low values mean a large EC50, high ones a small EC50.

The structures appear in SMILES notation. pEC50, pKi: −log10 of the molar value. A value given as a limit tells only on which side of the number the result lay.

Experiment [1] deals with T1, Human rhinovirus A protease (Human rhinovirus sp., UniProt Q4U254).
T1 sequence (Q4U254 whole entry): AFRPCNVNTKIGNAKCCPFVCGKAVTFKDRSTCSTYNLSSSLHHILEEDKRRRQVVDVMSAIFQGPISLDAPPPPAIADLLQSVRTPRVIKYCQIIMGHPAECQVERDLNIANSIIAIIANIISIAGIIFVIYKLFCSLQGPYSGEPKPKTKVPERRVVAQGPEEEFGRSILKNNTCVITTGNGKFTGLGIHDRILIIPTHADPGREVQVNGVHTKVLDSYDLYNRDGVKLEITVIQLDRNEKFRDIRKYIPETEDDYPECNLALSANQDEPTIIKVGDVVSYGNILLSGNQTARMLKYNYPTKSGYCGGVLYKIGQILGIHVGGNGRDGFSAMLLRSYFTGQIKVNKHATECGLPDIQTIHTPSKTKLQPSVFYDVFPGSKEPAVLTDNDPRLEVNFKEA
Briefly: Inhibition of human rhinovirus 3C protease. Also on record: species or system Rhinovirus B. The method in brief:
(§1)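 Buffer was 50 mM Tris pH 7.6, 1 mM EDTA, 2% DMSO at 30 °C. Enzyme and inhibitor were preincubated 10 min before substrate start. Fluorescence ex 336/em 490 nm. Ki came from nonlinear fit of initial velocity versus inhibitor.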

For experiment [2], the system named is Enterovirus. The experiment in a line: Compound was tested for the inhibitory activity of compound towards human rhinovirus 3C protease. The class given is functional, organism-based. The method in brief:
as §1

The test system of experiment [3] is Enterovirus. Briefly: Compound was tested for the inhibitory activity of compound towards human rhinovirus-89 3C protease. The class given is functional, organism-based. The method in brief:
(§2)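 3CP from HRV-16, -2 or -89 was cloned from infected-HeLa cDNA (3A C-terminus–3B–3C region), expressed in E. coli and purified. The same FRET assay (1 μM DABCYL/EDANS peptide, 50 mM Tris pH 7.6, 1 mM EDTA, 2% DMSO, 30 °C, 10 min preincubation) was run at 100–200 nM enzyme. Ki was obtained by nonlinear regression of initial velocities.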

A short description of experiment [4]: Percentage inhibition of Cathepsin (human liver) at 10 uM conc of drug.
The target in experiment [5] is Chymotrypsinogen A (Bos taurus) (UniProt P00766). The experiment in a line: Percentage inhibition of bovine chymotrypsin at 50 uM conc of drug.
Experiment [6] deals with HeLa. The experiment in a line: Compound was tested for the 50% toxic concentration against Human Rhinovirus-14 (HRV-14) in Hela cells. The following applies: read-out: TC50 (the source's name). The class given is functional. A digest of the protocol: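 HI-HeLa cells in MEM with 10% FBS, mock-infected with medium only, resuspended at 8 × 10^5 cells/mL and incubated with compound. After two days, XTT/PMS was added and formazan was read at 450/650 nm. CC50 is the concentration lowering formazan to 50% of compound-free uninfected cells.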

Experiment [7] relates to HeLa. Briefly: Compound was tested for the antiviral activity against Human Rhinovirus -14(HRV-14) in HeLa cells. The class given is functional, cell-based. A digest of the protocol: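 Cell protection assay in HI-HeLa cells (MEM, 10% FBS). Cells were infected with HRV-14 at moi 0.13, resuspended at 8 × 10^5 cells/mL and incubated with compound for two days. XTT/PMS formazan was read at 450/650 nm. EC50 is the concentration restoring formazan to 50% of compound-free uninfected cells.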

The target of experiment [8] is T2, Neutrophil elastase (Homo sapiens) (UniProt P08246).
T2 sequence (whole entry): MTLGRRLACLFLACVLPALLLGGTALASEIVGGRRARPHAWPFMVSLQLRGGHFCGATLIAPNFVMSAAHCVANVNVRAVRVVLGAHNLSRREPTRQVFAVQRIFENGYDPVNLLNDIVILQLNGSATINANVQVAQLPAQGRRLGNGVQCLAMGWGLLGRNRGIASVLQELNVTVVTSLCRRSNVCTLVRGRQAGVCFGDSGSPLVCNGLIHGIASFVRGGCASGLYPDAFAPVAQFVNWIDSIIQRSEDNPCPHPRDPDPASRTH
The experiment in a line: (§3) Percentage inhibition of Pancreatic elastase at 100 uM conc of drug.

In experiment [9] the target is Prothrombin (Homo sapiens) (UniProt P00734). Briefly: (§4) Percentage inhibition of human thrombin at 100 uM conc of drug.
Experiment [10] has as its target T3, Serine protease 1 (Bos taurus) (UniProt P00760).
T3 sequence (whole entry): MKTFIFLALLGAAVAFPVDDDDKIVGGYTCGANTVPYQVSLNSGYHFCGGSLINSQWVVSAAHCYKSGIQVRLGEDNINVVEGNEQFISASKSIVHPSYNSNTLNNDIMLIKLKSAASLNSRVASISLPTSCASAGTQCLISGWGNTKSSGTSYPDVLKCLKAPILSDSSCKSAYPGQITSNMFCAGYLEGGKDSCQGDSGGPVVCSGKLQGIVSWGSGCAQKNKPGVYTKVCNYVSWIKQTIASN
The experiment in a line: (§5) Percentage inhibition of bovine trypsin at 100 uM conc of drug.

Experiment [11] relates to Enterovirus. Briefly: Compound was tested for the inhibitory activity of compound towards human rhinovirus-2 3C protease. The class given is functional, organism-based. The method in brief: as §2
The test system of experiment [12] is Enterovirus. Briefly: Compound was tested for the inhibitory activity of compound towards human rhinovirus-16 3C protease. The class given is functional, organism-based. The method in brief: as §2
Experiment [13] in a line: (§6) Percentage inhibition of Cathepsin (human liver) at 100 uM conc of drug.
Experiment [14] addresses Chymotrypsinogen A (Bos taurus) (UniProt P00766). The experiment in a line: (§7) Percentage inhibition of bovine chymotrypsin at 100 uM conc of drug.
Experiment [15] in a line: Theuraptic index was reported. The class given is functional. A digest of the protocol:
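TI is CC50 (uninfected HI-HeLa, XTT formazan) divided by EC50 (HRV-14-infected HI-HeLa, moi 0.13, two days, XTT read at 450/650 nm).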

The nature of experiment [16]: as §6. The class given is functional.
Experiment [17] has as its target Chymotrypsinogen A (Bos taurus) (UniProt P00766). The experiment is described as §7. The class given is functional.
Experiment [18] addresses T2, Neutrophil elastase (Homo sapiens). The experiment is described as §3. The class given is functional.
Experiment [19] deals with T3, Serine protease 1 (Bos taurus). Described as §5. The class given is functional.
The target in experiment [20] is Prothrombin (Homo sapiens) (UniProt P00734). The experiment is described as §4. The class given is functional.

As to `CC(=O)c1ccc2c(c1)C(=O)C(=O)N2C`, the negative-log Ki (pKi) in experiment [1] is 5.92.

In the case of `NC(=O)c1ccc2c(c1)C(=O)C(=O)N2Cc1cc2ccccc2s1`, the pKi in experiment [2] is 8.70; in [3], 8.96; in experiment [11] it was 8.28; in [12] it was 7.92. Further, the inhibition in experiment [4] amounted to 0%; in experiment [5] it was 25%; in experiment [8], 0%; in experiment [9], 0%; in experiment [10] it was 0%. The CC50 in [6] is 5.6 µM. The compound further showed a pEC50 in experiment [7] of less than 5.25.

With `CN1C(=O)C(=O)c2cc(C#N)ccc21`, the pKi in [1] was 4.29.

Regarding `COc1ccc2cc(CN3C(=O)C(=O)c4cc(C(N)=O)ccc43)ccc2c1`, the pKi in [1] is 8.52. Compared with the last compound, the pKi is 4.23 log units higher.

For the compound `COc1cccc(CN2C(=O)C(=O)c3cc(C(N)=O)ccc32)c1`, the pKi in experiment [1] is 7.54. Besides, in experiment [6], the CC50 amounted to 20 µM. Also, the pEC50 in [7] is less than 4.70.

`CN1C(=O)C(=O)c2cc([S+](C)[O-])ccc21` (configuration not stated) showed a pKi in [1] of 5.09.

Regarding `CN1C(=O)C(=O)c2ccccc21`, the pKi in experiment [1] was less than 4.00.

For `CN1C(=O)C(=O)c2cc([N+](=O)[O-])ccc21`, the negative-log Ki (pKi) in [1] was 5.01.

For `NC(=O)c1ccc2c(c1)C(=O)C(=O)N2Cc1cc(O)cc(O)c1`, in experiment [1], the pKi is 8.40. The CC50 in experiment [6] was greater than 100 µM. The pEC50 in experiment [7] was less than 4.00.

Consider `CN1C(=O)C(=O)c2cc(C(=O)O)ccc21`, for which, in experiment [1], the pKi was 5.00. Moreover, the CC50 in [6] was greater than 100 µM. In experiment [7], this compound had a pEC50 of less than 4.00.

`NC(=O)c1ccc2c(c1)C(=O)C(=O)N2Cc1ccc2ccccc2c1`: in experiment [1], the pKi was 8.40. Besides, in [6], the CC50 was found to be 10 µM. This compound also gave a pEC50 in experiment [7] of less than 5.00.

In the case of `CN1C(=O)C(=O)c2cc(C(N)=O)ccc21`, the pKi in experiment [2] is 7.29; in [3], 7.46; in experiment [11] it was 7.11; in [12], 7.40. In addition, the inhibition in [13], in experiment [14], in experiment [8], in [9] and in experiment [10] was 0% throughout. Further, in experiment [6], the CC50 turned out to be 270 µM. Moreover, the pEC50 in experiment [7] was 4.18. In addition, the TI in experiment [15] was found to be 4.

As for `Cc1ccc(CN2C(=O)C(=O)c3cc(C(N)=O)ccc32)cc1`, the pKi in experiment [1] was 8.00.

In experiment [1], `NC(=O)c1ccc2c(c1)C(=O)C(=O)N2Cc1ccc2cc(O)ccc2c1` gave a pKi of 8.40.

For `CN1C(=O)C(=O)c2cc(Cl)ccc21`, the pKi in [1] was 4.23.

On to `Cc1ccc(CN2C(=O)C(=O)c3cc(C(N)=O)ccc32)cc1C`, for which the pKi in experiment [1] is 8.22.

The compound `COC(=O)c1ccc2c(c1)C(=O)C(=O)N2C` had a pKi in [1] of 4.52. Besides, the CC50 in [6] is greater than 100 µM. In addition, in [7], the negative logarithm of the EC50 (pEC50) is 4.25. Moreover, in [15], the TI was greater than 2.

`CN1C(=O)C(=O)c2cc(I)ccc21` had a pKi in experiment [1] of 4.52. For the same compound, the CC50 in experiment [6] was greater than 100 µM. The same compound had a pEC50 in [7] of 4.15. Moreover, in experiment [15], the TI is greater than 1.

Turning to `CN1C(=O)C(=O)c2cc(C(N)=S)ccc21`, in experiment [1], the pKi was 4.96.

For the compound `NC(=O)c1ccc2c(c1)C(=O)C(=O)N2CCCc1ccccc1`, the pKi in experiment [1] is 7.57. Moreover, the CC50 in experiment [6] amounted to 7.1 µM. The compound also gave a negative-log EC50 (pEC50) in experiment [7] of less than 5.15.

In experiment [1], `CNC(=O)c1ccc2c(c1)C(=O)C(=O)N2C` showed a pKi of 4.92.

On to `NC(=O)c1ccc2c(c1)C(=O)C(=O)N2Cc1cccc(O)c1`, for which the pKi in experiment [1] was 7.96. The CC50 in experiment [6] is 20 µM. Further, the pEC50 in [7] is less than 4.70.

For `NC(=O)c1ccc2c(c1)C(=O)C(=O)N2Cc1ccc(-c2ccccc2)cc1`, in experiment [1], the negative logarithm of the Ki (pKi) is 7.32.

Take `CN(C)C(=O)c1ccc2c(c1)C(=O)C(=O)N2C`: in experiment [1], the pKi was 4.48.

In turn, `COc1cc(CN2C(=O)C(=O)c3cc(C(N)=O)ccc32)cc(OC)c1` gave a pKi in experiment [1] of 7.60.

On to `NC(=O)c1ccc2c(c1)C(=O)C(=O)N2Cc1ccccc1`, for which the pKi in experiment [1] was 7.72. In addition, in experiment [6], the CC50 turned out to be 50.1 µM. Besides, in [7], the pEC50 was 4.85. Also, the TI in experiment [15] came to 3.5.

Turning to `NC(=O)c1ccc2c(c1)C(=O)C(=O)N2C/C=C/c1ccccc1`, the pKi in [2] was 7.96. Further, the inhibition at 100 µM in experiment [16] stood at 27%. Besides, the inhibition in [17] came to 67%; in experiment [18], 40%; in experiment [19] it was 0%; in [20] it was 34%. Besides, the CC50 in experiment [6] was determined as 9.6 µM. Also, the pEC50 in experiment [7] was 5.20. The TI in experiment [15] was 1.5.
